Laboratory results: ChEMBL document CHEMBL1156597, “Structure-activity relationship of kahalalide F synthetic analogues” (J Med Chem, 2008)

Assays:
[1] = system: PANC-1; assay: Cytotoxicity against human PANC1 cells after 48 hrs by SRB assay; assay type: functional; conditions: PANC-1, 48 h; for CC50: read-out: LC50 (the source's name)
Method in brief: (§1)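 Cells grown in RPMI 1640 with 10% FBS and penicillin/streptomycin at 37 °C and 5% CO₂, trypsinized, then seeded at 5 × 10³/well. After 18 h drug-free attachment, samples in DMSO/EtOH/PBS (0.5:0.5:99) were added for 48 h continuous exposure. Cells were fixed with cold TCA (1 h, 4 °C) and stained with SRB (10 min). Tris-solubilized stain read at 490 nm. Triplicate wells, mean ± SD; GI₅₀ derived.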

[2] = system: SK-BR-3; assay: Cytotoxicity against human SKBR3 cells after 48 hrs by SRB assay; assay type: functional; conditions: SK-BR-3, 48 h; for GI50: read-out: GI50; for CC50: read-out: LC50 (the source's name); method in brief: as §1
[3] = Cytotoxicity against human HeLa-APL cells after 48 hrs by SRB assay; assay type: functional; method in brief: as §1
[4] = system: K562; assay: Cytotoxicity against human K562 cells after 48 hrs by SRB assay; assay type: functional; conditions: K562, 48 h; for CC50: read-out: LC50 (the source's name); method in brief: as §1
[5] = system: SK-MEL-28; assay: Cytotoxicity against human SK-MEL-28 cells after 48 hrs by SRB assay; assay type: functional, cell-based; conditions: Homo sapiens, SK-MEL-28, 48 h; for CC50: read-out: LC50 (the source's name); method in brief: as §1
[6] = system: LoVo; assay: Cytotoxicity against human doxorubicin resistant LoVo cells after 48 hrs by SRB assay; assay type: functional; conditions: for CC50: read-out: LC50 (the source's name); method in brief: as §1
[7] = Cytotoxicity against human IGROV cells after 48 hrs by SRB assay; assay type: functional; conditions: for CC50: read-out: LC50 (the source's name); method in brief: as §1
[8] = Cytotoxicity against human IGROV-ET cells after 48 hrs by SRB assay; assay type: functional; conditions: for CC50: read-out: LC50 (the source's name); method in brief: as §1
[9] = system: HeLa; assay: Cytotoxicity against human HeLa cells after 48 hrs by SRB assay; assay type: functional; conditions: for CC50: read-out: LC50 (the source's name); method in brief: as §1
[10] = system: LoVo; assay: Cytotoxicity against human LoVo cells after 48 hrs by SRB assay; assay type: functional; conditions: for CC50: read-out: LC50 (the source's name)
[11] = system: LNCaP; assay: Cytotoxicity against human LNcaP cells after 48 hrs by SRB assay; assay type: functional; conditions: for CC50: read-out: LC50 (the source's name); method in brief: as §1
[12] = system: HT-29; assay: Cytotoxicity against human HT29 cells after 48 hrs by SRB assay; assay type: functional, cell-based; conditions: Homo sapiens, HT-29, 48 h; for CC50: read-out: LC50 (the source's name); method in brief: as §1
[13] = system: A549; assay: Cytotoxicity against human A549 cells after 48 hrs by SRB assay; assay type: functional, cell-based; conditions: Homo sapiens, A549, 48 h; method in brief: as §1
[14] = system: DU-145; assay: Cytotoxicity against human DU145 cells after 48 hrs by SRB assay; assay type: functional, cell-based; conditions: Homo sapiens, DU-145, 48 h; for CC50: read-out: LC50 (the source's name); method in brief: as §1

| Compound | GI50 [1] | TGI [1] | CC50 [1] | TGI [2] | GI50 [2] | CC50 [2] | GI50 [3] | LC50 (concentration giving 50% net cell kill) [3] | TGI [3] | GI50 [4] | TGI [4] | CC50 [4] | GI50 ([5]; read-out: GI50) | CC50 [5] | CC50 [6] | GI50 [7] | GI50 ([7]; read-out: GI50) | CC50 [7] | GI50 [8] | GI50 ([8]; read-out: GI50) | also measured |
| --- | --- | --- | --- | --- | --- | --- | --- | --- | --- | --- | --- | --- | --- | --- | --- | --- | --- | --- | --- | --- | --- |
| C/C=C1\NC(=O)[C@H](Cc2ccccc2)NC(=O)[C@@H](C(C)C)NC(=O)[C@@H]([C@H](C)CC)NC(=O)[C@H](NC(=O)[C@H](NC(=O)[C@H](CCCN)NC(=O)[C@H]2CCCN2C(=O)[C@H](NC(=O)[C@@H](NC(=O)[C@@H](NC(=O)[C@H](NC(=O)CCCC(C)C)C(C)C)C(C)C)C(C)C)C(C)C)[C@H](C)CC)[C@H](C)OC(=O)[C@H](C(C)C)NC1=O | 1.12 µM | 1.26 µM | 1.42 µM | 0.153 µM | 0.166 µM | 0.0758 µM | 0.324 µM | 0.73 µM | 0.467 µM | 0.718 µM | 0.899 µM | 1.1 µM | 0.209 µM | 0.151 µM | 0.028 µM | 0.118 µM | 0.183 µM | 0.0559 µM | 0.248 µM | 0.257 µM | TGI [5]: 0.178 µM; CC50 [8]: 0.0648 µM; GI50 [9]: 0.134 µM; TGI [9]: 0.124 µM; CC50 [9]: 0.116 µM; GI50 [10]: 0.276 µM; TGI [10]: 0.27 µM; CC50 [10]: 0.264 µM; GI50 [11]: 0.334 µM; TGI [11]: 0.53 µM; CC50 [11]: 0.733 µM; GI50 [12]: 0.3 µM; TGI [12]: 0.311 µM; CC50 [12]: 0.322 µM; GI50 [13]: 0.445 µM; LC50 [13]: 0.64 µM; GI50 ([13]; read-out: GI50): 0.258 µM; GI50 [14]: 0.149 µM; GI50 ([14]; read-out: GI50): 0.175 µM; CC50 [14]: 0.127 µM |
| C/C=C1\NC(=O)[C@H](Cc2ccccc2)NC(=O)[C@@H](C(C)C)NC(=O)[C@@H]([C@H](C)CC)NC(=O)[C@H](NC(=O)[C@H](NC(=O)[C@H](CCCN)NC(=O)[C@H]2CCCN2C(=O)[C@H](NC(=O)[C@@H](NC(=O)[C@H](Cc2ccccc2)NC(=O)[C@H](NC(=O)CCCC(C)C)C(C)C)C(C)C)C(C)C)[C@H](C)CC)[C@H](C)OC(=O)[C@H](C(C)C)NC1=O | 0.142 µM | 0.304 µM | 1.72 µM | 0.351 µM | 0.303 µM | 0.352 µM | 0.145 µM | 0.282 µM | 0.142 µM | 0.0232 µM | 0.106 µM | 1.15 µM | 0.152 µM | 0.158 µM | 0.252 µM | 0.103 µM | 0.175 µM | 0.478 µM | 0.197 µM | 0.245 µM | GI50 [5]: 0.146 µM; GI50 [6]: 0.38 µM; TGI [6]: 0.456 µM; CC50 [8]: 0.518 µM; GI50 [9]: 0.128 µM; TGI [9]: 0.137 µM; CC50 [9]: 0.352 µM; GI50 [10]: 0.332 µM; TGI [10]: 0.296 µM; CC50 [10]: 0.21 µM; GI50 [11]: 0.0617 µM; TGI [11]: 0.132 µM; CC50 [11]: 0.777 µM; CC50 [12]: 0.0683 µM; LC50 [13]: 1.33 µM; TGI [13]: 0.0714 µM; GI50 ([13]; read-out: GI50): 0.0694 µM; GI50 [14]: 0.166 µM; GI50 ([14]; read-out: GI50): 0.191 µM; CC50 [14]: 0.321 µM |
